Laboratory results from ChEMBL document CHEMBL5214904, “Design, Synthesis, and Biological Evaluation of Boron-Containing Macrocyclic Polyamines and Their Zinc(II) Complexes for Boron Neutron Capture Therapy” (J Med Chem, 2021).

Tests used:
[1] = Drug uptake in human A549 cells assessed as increase in intracellular boron atoms at 30 uM measured after 24 hrs by ICP-MS analysis; assay type: ADME, cell-based; settings: a549, 24 h
How it was run: (§1)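 Cells seeded at 5 × 10^5/well and grown overnight at 37 °C, 5% CO2, normoxic. A549 in DMEM/10% FBS; HeLa S3 in MEM/10% FBS. Exposed to 30 μM compound for 24 h. Cells washed with PBS ×3 and digested in 60% HNO3 for 24 h at room temperature, then diluted, centrifuged and filtered. Total boron (10B+11B) measured by ICP-MS and normalized per cell from hemocytometer counts of a parallel well. Mean ± SD of triplicates.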

[2] = tested on: Calf thymus DNA; experiment: Binding affinity to calf thymus DNA assessed as stabilization by measuring change in melting temperature at ratio of 5 by UV/vis spectrophotometric; assay type: nucleic-acid assay; settings: Bos taurus
[3] = Drug uptake in human A549 cells assessed as increase in intracellular boron concentration measured per cell at 30 uM measured after 24 hrs by ICP-MS analysis; assay type: ADME, cell-based; settings: a549, 24 h; how it was run: as §1
[4] = tested on: Calf thymus DNA; experiment: Binding affinity to calf thymus DNA assessed as stabilization by measuring change in melting temperature at ratio of 1 by UV/vis spectrophotometric; assay type: nucleic-acid assay; settings: Bos taurus
[5] = Drug uptake in human HeLa S3 cells assessed as increase in intracellular boron concentration measured per cell at 30 uM measured after 24 hrs by ICP-MS analysis; assay type: ADME, cell-based; settings: hela s3, 24 h; how it was run: as §1
[6] = tested on: Calf thymus DNA; experiment: Binding affinity to calf thymus DNA assessed as stabilization by measuring change in melting temperature at ratio of 0.1 by UV/vis spectrophotometric; assay type: nucleic-acid assay; settings: Bos taurus
[7] = tested on: Calf thymus DNA; experiment: Binding affinity to calf thymus DNA assessed as stabilization by measuring change in melting temperature at ratio of 0.2 by UV/vis spectrophotometric; assay type: nucleic-acid assay; settings: Bos taurus

Drug uptake [1]	ΔTm [2] [°C]	Drug uptake [3]	ΔTm [4] [°C]	SMILES	other results
Active				c1cc(B2OC3(CCCCC3)C3(CCCCC3)O2)ccc1CN1CCNCCNCC1	
	8	Active	3	c1cc(B2OC3(CCCCC3)C3(CCCCC3)O2)ccc1CN1CCNCCNCCNCCNCC1	Drug uptake [5]: > 2.5 fmol
				NCCCCNCCCN	ΔTm [6]: 7 °C; ΔTm [7]: 12 °C
Active		Active		c1cc(CN2CCNCCNCC2)cc(B2OC3(CCCCC3)C3(CCCCC3)O2)c1	
	6	Active	1	c1cc(CN2CCNCCNCCNCC2)cc(B2OC3(CCCCC3)C3(CCCCC3)O2)c1	
